Laboratory results as given in ChEMBL document CHEMBL4257499, “Triazole-diindolylmethane conjugates as new antitubercular agents: synthesis, bioevaluation, and molecular docking” (Medchemcomm, 2018).
≈ marks a conversion by molar mass, not a printed value. Calls of active or inactive are those of the source. The calls are words filed in the database; no cut-off is given here.

Assays:
[1] = test system: Mycobacterium tuberculosis; experiment: Antimycobacterial activity against active stage of Mycobacterium tuberculosis H37Ra ATCC 25177 at 3 to 30 ug/ml by XRMA relative to control; type: functional
Summary of the method: (§1)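 Mtb H37Ra, from a -80 °C stock subcultured once in liquid medium, grown in M. pheli minimal medium (KH2PO4, trisodium citrate, MgSO4, asparagine, glycerol; pH 6.6) in 96-well plates. Primary screen at 30, 10 and 3 µg/mL. XTT reduction menadione read-out at 470 nm against cell-free blank. % inhibition = (control − compound)/(control − blank) × 100, with DMSO-vehicle wells as 100% growth. Duplicates.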

[2] = test system: Mycobacterium tuberculosis; experiment: Antimycobacterial activity against dormant stage of Mycobacterium tuberculosis H37Ra ATCC 25177 at 3 to 30 ug/ml by XRMA relative to control; type: functional; summary of the method: as §1
[3] = test system: Mycobacterium tuberculosis; experiment: Antimycobacterial activity against active stage of Mycobacterium tuberculosis H37Ra ATCC 25177 by XRMA; type: functional, organism-based
Summary of the method: (§2)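 Mtb H37Ra in M. pheli medium (pH 6.6) in 96-well plates. XTT reduction menadione read-out at 470 nm, with DMSO vehicle as 100% growth. MIC derived from the dose-response curve. Duplicates, average ± standard deviation.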

Bacillus subtilis = experiment: Antibacterial activity against Bacillus subtilis NCIM 2079 at 3 ug/ml after 8 hrs relative to control; type: functional
Summary of the method: (§3)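 Cultures grown to OD600 of 1, then set at 0.1 OD600 and exposed to compound at 3 µg/mL for 8 h at 37 °C. Ampicillin was the positive control. Activity is reported as % inhibition.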

[4] = test system: Mycobacterium tuberculosis; experiment: Antimycobacterial activity against dormant stage of Mycobacterium tuberculosis H37Ra ATCC 25177 by XRMA; type: functional, organism-based; summary of the method: as §2
Staphylococcus aureus = experiment: Antibacterial activity against Staphylococcus aureus NCIM 2010 at 3 ug/ml after 8 hrs relative to control; type: functional; summary of the method: as §3

Compound | Activity [1] | Activity [2] | IC50 [3] [µg/mL] | IC90 [3] [µg/mL] | Activity (Bacillus subtilis) [%] | IC50 [4] [µg/mL] | IC90 [4] [µg/mL] | Activity (Staphylococcus aureus) [%]
c1ccc(-n2cc(C(c3c[nH]c4ccccc34)c3c[nH]c4ccccc34)nn2)cc1 | Active | Active | – | – | – | – | – | –
O=[N+]([O-])c1cccc(-n2cc(C(c3c[nH]c4ccc(Br)cc34)c3c[nH]c4ccc(Br)cc34)nn2)c1 | >87.18% | >87.18% | 6.25 (≈ 10.6 µM) | > 30 | >70 | 2.56 (≈ 4.32 µM) | > 30 | –
Cc1ccc(-n2cc(C(c3c[nH]c4ccccc34)c3c[nH]c4ccccc34)nn2)cc1 | Active | Active | – | – | – | – | – | –
Brc1ccc2[nH]cc(C(c3cn(-c4ccccc4)nn3)c3c[nH]c4ccc(Br)cc34)c2c1 | >87.18% | >87.18% | 2.19 (≈ 4 µM) | 30 (≈ 54.8 µM) | >70 | 1.55 (≈ 2.83 µM) | 9.39 (≈ 17.2 µM) | –
COc1ccccc1-n1cc(C(c2c[nH]c3ccc(Br)cc23)c2c[nH]c3ccc(Br)cc23)nn1 | Active | Active | – | – | – | – | – | –
COc1ccc(-n2cc(C(c3c[nH]c4ccccc34)c3c[nH]c4ccccc34)nn2)cc1 | Active | Active | – | – | – | – | – | –
O=[N+]([O-])c1ccc(-n2cc(C(c3c[nH]c4ccccc34)c3c[nH]c4ccccc34)nn2)cc1 | Active | Active | – | – | – | – | – | –
COc1ccccc1-n1cc(C(c2c[nH]c3ccccc23)c2c[nH]c3ccccc23)nn1 | Active | Active | – | – | – | – | – | –
O=[N+]([O-])c1ccccc1-n1cc(C(c2c[nH]c3ccccc23)c2c[nH]c3ccccc23)nn1 | Active | Active | – | – | – | – | – | –
CO[C@H]1/C=C/O[C@@]2(C)Oc3c(C)c(O)c4c(O)c(c(/C=N/N5CCN(C)CC5)c(O)c4c3C2=O)NC(=O)/C(C)=C\C=C\[C@H](C)[C@H](O)[C@@H](C)[C@@H](O)[C@@H](C)[C@H](OC(C)=O)[C@@H]1C [RIFAMPIN] | – | – | 0.02 (≈ 0.0243 µM) | 0.53 (≈ 0.644 µM) | – | – | 0.8 (≈ 0.972 µM) | –
Clc1ccc(-n2cc(C(c3c[nH]c4ccc(Br)cc34)c3c[nH]c4ccc(Br)cc34)nn2)cc1 | >88.22% | >88.22% | – | – | >70 | – | – | –
COc1ccc(-n2cc(C(c3c[nH]c4ccc(Br)cc34)c3c[nH]c4ccc(Br)cc34)nn2)cc1 | >88.22% | >88.22% | – | – | – | – | – | –
Clc1cccc(-n2cc(C(c3c[nH]c4ccccc34)c3c[nH]c4ccccc34)nn2)c1 | >87.18% | >87.18% | 2.04 (≈ 4.81 µM) | > 30 | – | 0.37 (≈ 0.873 µM) | > 30 | –
Clc1cccc(-n2cc(C(c3c[nH]c4ccc(Br)cc34)c3c[nH]c4ccc(Br)cc34)nn2)c1 | >87.18% | >87.18% | 0.22 (≈ 0.378 µM) | 13.5 (≈ 23.2 µM) | – | 0.12 (≈ 0.206 µM) | 9.84 (≈ 16.9 µM) | 71.77
Clc1ccc(-n2cc(C(c3c[nH]c4ccccc34)c3c[nH]c4ccccc34)nn2)cc1 | Active | Active | – | – | – | – | – | –
CC(=O)Nc1ccc(-n2cc(C(c3c[nH]c4ccc(Br)cc34)c3c[nH]c4ccc(Br)cc34)nn2)cc1 | >87.18% | >87.18% | 1.52 (≈ 2.52 µM) | 6.16 (≈ 10.2 µM) | >70 | 1 (≈ 1.65 µM) | 3 (≈ 4.96 µM) | –
CC(=O)Nc1ccc(-n2cc(C(c3c[nH]c4ccccc34)c3c[nH]c4ccccc34)nn2)cc1 | Active | Active | – | – | – | – | – | –
O=[N+]([O-])c1ccccc1-n1cc(C(c2c[nH]c3ccc(Br)cc23)c2c[nH]c3ccc(Br)cc23)nn1 | >87.18% | >87.18% | 2.27 (≈ 3.83 µM) | > 30 | – | 1 (≈ 1.69 µM) | 30 (≈ 50.7 µM) | –
Cc1ccc(-n2cc(C(c3c[nH]c4ccc(Br)cc34)c3c[nH]c4ccc(Br)cc34)nn2)cc1 | Active | Active | – | – | – | – | – | –
O=[N+]([O-])c1ccc(-n2cc(C(c3c[nH]c4ccc(Br)cc34)c3c[nH]c4ccc(Br)cc34)nn2)cc1 | >87.18% | >87.18% | 14.8 (≈ 25 µM) | > 30 | – | 2.96 (≈ 5 µM) | > 30 | –
